# Measured values reported in ChEMBL document CHEMBL4811241, “Revisiting Pyrazolo[3,4-d]pyrimidine Nucleosides as Anti-Trypanosoma cruzi and Antileishmanial Agents” (J Med Chem, 2021).
# Tests used:
# [1] = Selectivity index, ratio of CC50 for Swiss mouse peritoneal macrophages to IC50 for antileishmanial activity against amastigote form of Leishmania infantum MHOM/MA(BE)/67 infected in Swiss mouse peritoneal macrophages; assay type: toxicity; conditions: read-out: Ratio CC50/IC50
# Procedure, shortened: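 Ratio of macrophage CC50 to L. infantum amastigote IC50, both taken from the same 5-day macrophage assay.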
# Leishmania infantum = experiment: Antileishmanial activity against amastigote form of Leishmania infantum MHOM/MA(BE)/67 infected in Swiss mouse peritoneal macrophages assessed as reduction in parasite growth treated at 2 hrs post-infection and measured after 5 days by Giemsa staining based microscopic analysis; assay type: functional, organism-based; conditions: MHOM/MA(BE)/67, Peritoneal macrophage
# Procedure, shortened: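 Swiss mouse peritoneal macrophages, harvested after 2-day potato-starch stimulation, infected 48 h after plating; compounds added 2 h post-infection.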
# [2] = Cytotoxicity against human MRC-5 SV2 cells assessed as reduction in cell growth measured after 3 days by resazurin dye based fluorometric analysis; conditions: time 3 day
# Trypanosoma cruzi = experiment: Antitrypanosomal activity against nifurtimox-sensitive Trypanosoma cruzi Tulahuen CL2 infected in human MRC-5 SV2 cells assessed as inhibition of parasite growth measured after 7 days by spectrophotometric analysis; assay type: functional, organism-based; conditions: Tulahuen CL2, MRC-5 SV2, 168 h
# [3] = Cytotoxicity against Swiss mouse peritoneal macrophages assessed as cell detachment, lysis and granulation measured after 5 days by microscopic analysis; assay type: cell-based, Peritoneal macrophage; conditions: time 5 day
# Procedure, shortened: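 Scored within the Leishmania macrophage assay over 5 days: detachment, lysis and granulation judged semi-quantitatively by microscopy across at least 500 cells. CC50 derived from % reduction in normal cells versus untreated wells.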
# [4] = Selectivity index, ratio of CC50 for human MRC-5 SV2 cells to IC50 for antitrypanosomal activity against nifurtimox-sensitive Trypanosoma cruzi Tulahuen CL2 infected in human MRC-5 SV2 cells; assay type: toxicity, cell-based; conditions: read-out: Ratio CC50/IC50
# Procedure, shortened: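 Ratio of MRC-5SV2 CC50 (3-day resazurin assay) to IC50 against T. cruzi amastigotes in MRC-5SV2 cells (7-day CPRG assay).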
Compound,selectivity ratio [1],IC50 (Leishmania infantum) [µM],CC50 at 72 h [2] [µM],IC50 (Trypanosoma cruzi) [µM],CC50 at 120 h [3] [µM],selectivity ratio [4]
Nc1ncnc2c1c(Br)nn2[C@@H]1O[C@H](CO)[C@@H](O)[C@H]1O,> 2,29.4,> 64,4.37,> 64,> 15
Nc1ncnc2c1c(I)nn2[C@@H]1O[C@H](CO)[C@@H](O)[C@H]1O,> 2,25.4,25.4,12.6,> 64,2
Nc1ncnc2c1c(Br)nn2[C@@H]1O[C@H](CO)[C@@H](F)[C@H]1O,1,0.08,0.23,1.06,0.13,–
Nc1ncnc2c1c(C#Cc1ccccc1)nn2[C@@H]1O[C@H](CO)[C@@H](O)[C@H]1O,> 1,49.4,> 64,29.4,> 64,> 2
Nc1ncnc2c1c(-c1ccc(Cl)cc1)nn2[C@H]1C[C@H](O)[C@@H](CO)O1,1,≥ 32.5,> 64,2.49,≥ 32,> 22
Oc1ncnc2[nH]ncc12 [ALLOPURINOL],> 18,3.51,> 64,9.75,> 64,> 7
Cc1nn([C@@H]2O[C@H](CO)[C@@H](O)[C@H]2O)c2ncnc(N)c12,1,32.7,57.5,4.68,40,12
N#Cc1nn([C@@H]2O[C@H](CO)[C@@H](O)[C@H]2O)c2ncnc(N)c12,> 8,8,34.6,0.95,> 64,36
Cc1ccc(-c2nn([C@@H]3O[C@H](CO)[C@@H](O)[C@H]3O)c3ncnc(N)c23)s1,> 1,≥ 32,> 64,7.1,> 64,> 9
Nc1ncnc2c1c(-c1ccc(Cl)cc1Cl)nn2[C@@H]1O[C@H](CO)[C@@H](O)[C@H]1O,> 1,52.8,> 64,6.06,> 64,> 11
C=C(C)c1nn([C@@H]2O[C@H](CO)[C@@H](O)[C@H]2O)c2ncnc(N)c12,1,24.1,0.35,29.5,32,< 1
Nc1ncnc2c1c(-c1ccccn1)nn2[C@@H]1O[C@H](CO)[C@@H](O)[C@H]1O,1,≥ 50.8,36.4,30.1,> 64,1
Nc1ncnc2c1c(CCc1ccccc1)nn2[C@@H]1O[C@H](CO)[C@@H](O)[C@H]1O,–,> 64,> 64,52.3,> 64,> 1
Nc1ncnc2c1c(Cl)nn2[C@@H]1O[C@H](CO)[C@@H](O)[C@H]1O,> 1,> 64,> 64,2.89,> 64,> 22
Nc1ncnc2c1c(-c1c[nH]nn1)nn2[C@@H]1O[C@H](CO)[C@@H](O)[C@H]1O,> 1,43.1,0.6,0.43,> 64,1
Cc1csc(-c2nn([C@@H]3O[C@H](CO)[C@@H](O)[C@H]3O)c3ncnc(N)c23)c1,–,> 64,> 64,32,> 64,> 2

Compound,selectivity ratio [1],IC50 (Leishmania infantum) [µM],CC50 at 72 h [2] [µM],IC50 (Trypanosoma cruzi) [µM],CC50 at 120 h [3] [µM],selectivity ratio [4]
C=Cc1nn([C@@H]2O[C@H](CO)[C@@H](O)[C@H]2O)c2ncnc(N)c12,3,12.7,> 64,> 64,32,–
CCOc1cc(-c2nn([C@@H]3O[C@H](CO)[C@@H](O)[C@H]3O)c3ncnc(N)c23)ccc1Cl,–,> 64,> 64,45.3,> 64,> 1
Nc1ncnc2c1c(C(=O)Nc1ccccc1)nn2[C@@H]1O[C@H](CO)[C@@H](O)[C@H]1O,1,32.5,> 64,> 64,32,–
Nc1ncnc2c1c(-c1ccc(Cl)cc1)nn2[C@@H]1O[C@H](CO)C[C@H]1O,–,> 64,> 64,1.04,> 64,> 61
Nc1ncnc2c1c(-c1ccc(Cl)s1)nn2[C@@H]1O[C@H](CO)[C@@H](O)[C@H]1O,–,> 64,47.3,2.56,> 64,14
Nc1ncnc2c1c(-c1ccc(F)cc1)nn2[C@@H]1O[C@H](CO)[C@@H](O)[C@H]1O,–,> 64,> 64,3.36,> 64,> 19
Nc1ncnc2c1c(Oc1ccccc1)nn2[C@@H]1O[C@H](CO)[C@@H](O)[C@H]1O,> 2,32,> 64,> 64,> 64,–
COc1ccc(-c2nn([C@@H]3O[C@H](CO)[C@@H](O)[C@H]3O)c3ncnc(N)c23)cc1,–,> 64,> 64,18.2,> 64,> 4
Nc1ncnc2c1c(-c1ccc(Cl)c(Cl)c1)nn2[C@@H]1O[C@H](CO)[C@@H](O)[C@H]1O,–,> 64,> 64,2.82,> 64,> 23
Cn1cc(-c2nn([C@@H]3O[C@H](CO)[C@@H](O)[C@H]3O)c3ncnc(N)c23)cn1,–,> 64,> 64,45.3,> 64,> 1
CNc1nn([C@@H]2O[C@H](CO)[C@@H](O)[C@H]2O)c2ncnc(N)c12,> 1,50.8,> 64,> 64,> 64,–
Nc1ncnc2c1c(C(F)(F)F)nn2[C@@H]1O[C@H](CO)[C@@H](O)[C@H]1O,–,> 64,13.3,27,> 64,< 1
Nc1ncnc2c1c(-c1cc(F)c(Cl)c(F)c1)nn2[C@@H]1O[C@H](CO)[C@@H](O)[C@H]1O,–,> 64,> 64,1.33,> 64,> 17
Cc1cc(Cl)ccc1-c1nn([C@@H]2O[C@H](CO)[C@@H](O)[C@H]2O)c2ncnc(N)c12,–,> 64,> 64,3.76,> 64,> 17
Cc1cc(-c2nn([C@@H]3O[C@H](CO)[C@@H](O)[C@H]3O)c3ncnc(N)c23)ccc1Cl,–,> 64,> 64,0.81,> 64,> 79
